Compound activity: PubChem, Johns Hopkins Ion Channel Center
RGS4 block: inhibitors of human RGS4 | P49798 | B-score at 10 µM | HEK293 M3R/RGS4 inducible, Fluo-4 calcium flux; active compounds read high; triggered by carbachol at its EC20 | 0.45% of 310,000 active;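 active = B-score, a plate-corrected calcium signal, over three deviations above library mean, with baseline fluorescence within five deviations of library mean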;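 also: RGS4 expression induced by doxycycline in cells with stable M3 receptor; B-score is computed from the integrated fluorescence ratio over baseline after carbachol; higher B-score means a larger calcium signal and so more RGS4 inhibition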
Target sequence (P49798 whole entry, looked up): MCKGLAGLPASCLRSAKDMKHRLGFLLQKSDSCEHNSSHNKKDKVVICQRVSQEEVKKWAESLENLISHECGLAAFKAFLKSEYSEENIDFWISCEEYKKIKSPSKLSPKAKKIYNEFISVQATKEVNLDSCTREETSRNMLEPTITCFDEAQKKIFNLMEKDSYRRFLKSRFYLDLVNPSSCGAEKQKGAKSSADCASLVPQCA
MrgX1 agonist: human MrgX1 receptor agonism, primary screen; Q96LB2; MrgX1-HEK293 cells, Fluo-4 calcium fluorescence, agonist mode; active compounds read high; B-score at 10 µM; 0.44% of 310,000 active; AID 588627;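 active = calcium response B-score plate-corrected fluorescence ratio at least 3 library SD, with starting fluorescence B-score inside 5 SD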
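Material – MrgX1-expressing HEK293 cells · Input – 15,000 cells seeded per well · Dosing – compound as first of three additions · Times – overnight seeding, then 1 h dark dye loading · Measured by – kinetic Fluo-4 NW fluorescence of intracellular calcium · Read-out – B-scored fluorescence response ratio · Benchmarks – positive and negative control wells on each plate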
MrgX1 antagonist: blocks BAM8-22 activation of human MrgX1 receptor. AID 588676. B-score at 10 µM. MRGX1-HEK293 calcium flux, Fluo-4, BAM8-22 antagonism; active compounds read low. 1.3% of 310,000 active. Q96LB2;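 active = calcium-response B-score plate-corrected more than 3 library SD below zero, starting fluorescence within 5 deviations, no agonist response on first addition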;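 also: peak minus trough fluorescence over baseline after final BAM8-22 challenge near maximal dose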
MrgX1 allo act: allosterically activates human MrgX1 receptor signaling; 0.63% of 310,000 active; AID 588675; MrgX1-HEK293, Fluo-4 calcium flux, FDSS; active compounds read high; B-score at 10 µM;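 active = plate-corrected calcium response at least 3 library SD above typical, normal starting fluorescence, not activating the receptor alone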;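 also: compound read alongside a low EC10 to EC30 dose of BAM8-22 agonist; peak minus trough fluorescence over baseline measured at the second addition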
RGS4 act: potentiators or activators of RGS4. HEK293 M3R/inducible RGS4, carbachol calcium flux Fluo4; active compounds read low. B-score at 10 µM. 0.92% of 310,000 active;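 active = B-score of the integrated calcium signal more than 4 SD below the library mean, with starting fluorescence not abnormally high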;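 also: negative B-score means reduced calcium response which marks RGS4 activation or potentiation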
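Material: M3R-expressing HEK293 line, RGS4 induced by doxycycline | Schedule: Overnight RGS4 induction, 30 min dye load 37 °C, 20 min compound RT | Measured by: Fluo4 fluorescence kinetic imaging of calcium | Read-out: Integrated calcium ratio converted to B score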
* marks the source's active call; other numbers are inactive results; i = inactive; . = not tested or not shown. Rows were chosen to be rich in hits. Some 3.5% of all compounds tested hit in one or more screens of this group.

SMILES	RGS4 block	MrgX1 agonist	MrgX1 antagonist	MrgX1 allo act	RGS4 act
CCN(CC)C(=O)c1c2c(nc3ccccc13)-c1ccccc1CC2	i	i	i	i	-7*
N#CC1=C(N)SC(N)=C(C#N)C1c1cccc(Oc2ccccc2)c1	i	i	-6.5*	i	i
CC(=O)OCC1O[C@@H](O[C@@H]2C[C@H]3C(C)(C)[C@H](OC(C)=O)CC[C@]3(C)[C@H]3CC[C@]45C[C@]4(CC[C@H]5[C@@H](C)C[C@@H](O)[C@H](O)C(C)(C)O)[C@@]32C)[C@H](O)[C@@H](O)[C@@H]1O (stereo not given in full)	i	42*	i	i	i
O=C(CCc1nnc2ccc(NCc3ccccc3)nn12)NC1CCCC1	i	i	i	i	i
COc1ccc(-c2c[n+]3c(n2-c2ccccc2)SCC3)cc1	i	i	i	i	-8.5*
OC(CCN1CCCCC1)(c1ccccc1)C1CCCCC1 (stereo not given)	i	i	i	i	i
CCn1c2ccccc2c2cc(NC(=O)c3coc(=O)c(Br)c3)ccc21	i	i	i	i	i
CN(c1ccccc1)P(=O)(N(C)c1ccccc1)N(C)c1ccccc1	i	i	i	i	-11*
O=C(Nc1cccn(Cc2c(Cl)cccc2Cl)c1=O)c1c(Cl)cccc1Cl	i	i	i	i	i
CSc1ccc(OC2CCN(Cc3ccccc3)CC2)cc1	i	i	i	i	-7.9*
CC(Oc1ccc(F)cc1Br)c1nc2ccccc2c(=O)[nH]1 (stereo not given)	i	i	i	i	i
CC1(C)OC2C(O1)[C@@H](CO)O[C@H]2n1cnc2c(N)ncnc21 (stereo not given in full)	i	i	i	i	i
O=S(=O)(c1ccc(Br)cc1)N1CCCN(Cc2ccccc2F)CC1	i	i	i	i	-7.4*
Cc1cccc(C)c1-n1cccc1/C=C1\SC(=S)N(c2cccc(C(=O)O)c2)C1=O	i	i	i	i	-7.6*
CN1CCc2c(sc3c2C(=O)NC(c2ccco2)N3)C1 (stereo not given)	i	27*	i	i	i
CS(=O)(=O)Nc1cccc(C2=NN(S(C)(=O)=O)C(c3ccc4c(c3)OCO4)C2)c1 (stereo not given)	i	i	-7.6*	i	i
COc1ccc(CN(CC(=O)NCc2ccccc2)C(=O)CCC(=O)Nc2nccs2)cc1	i	i	i	12*	i
Cn1c(-c2c(N)n(C3CCCC3)c3nc4ccccc4nc23)nc2ccccc21	i	i	-7.4*	i	-9*
Cc1cc(C)n(-c2nnc(C)n2/N=C/c2ccccc2O)n1	i	i	i	i	i
C=CCOc1ccc(/C=N/NC(=O)CC(=O)NC2CCCCC2)cc1	i	i	i	i	i
Cc1nnc(NC(=O)CSc2ccccc2N)s1	i	i	i	i	i
[O-][n+]1cccc2c(Br)cc(Br)c(O)c21	i	i	-4.7*	i	i
CCN(CC)CCSc1nc2ccccc2c(=S)n1-c1ccccc1	i	i	i	i	-8*
Cc1cccc(-c2nc(CS(=O)CC(=O)NC3CCCC(C)C3C)c(C)o2)c1 (stereo not given)	i	i	i	i	i
Cc1ccc(C(=O)NNC(=O)c2cccc(C)c2)cc1	i	i	i	i	i
SMILES	RGS4 block	MrgX1 agonist	MrgX1 antagonist	MrgX1 allo act	RGS4 act
COc1ccccc1C(=O)NNC(=S)NC(=O)c1sc2ccccc2c1Cl	i	36*	i	i	-8.7*
NC(=S)Nc1cccc(Cl)c1	i	i	i	i	i
O=c1c2ccccc2nc2c3ccccc3c3nncn3n12	i	.	.	.	i
COC(=O)c1cn(CCC#N)nc1-c1ccc2ccccc2c1	i	i	i	i	i
Cc1ccc(N2C(=S)SC3CS(=O)(=O)CC32)cc1 (stereo not given)	i	i	-5.5*	i	i
COC(=O)/C=c1/s/c(=C(/C#N)C(=O)N2CCCCC2)n(-c2ccccc2)c1=O	i	i	i	i	i
CCc1ccc2oc(=O)cc(CN3CCC(C)CC3)c2c1	i	29*	i	i	i
O=C1NC(=S)S/C1=C\c1coc2ccccc2c1=O	i	i	i	7.6*	i
O=C(NCCCN1CCCC1)c1ccc2c(c1)N(Cc1ccccc1)CCS2	i	i	i	i	-7.4*
